Laboratory results taken from article PMC7318623 (Chemmedchem, 2020).

How the values were obtained:
COS‐7 cells = assay: Modified MTT assay; type: cell-based, monkey; settings: non-malignant COS-7 cells
Method in brief: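 COS-7 cells seeded 2×10³ per well in triplicate, then 24 h in humidified 5% CO2/95% air at 37 °C before dosing. Test compound added at 20 μM alongside a DMSO vehicle control (DMSO ≤0.1% final) and incubated 72 h. Metabolic activity read by the EZ4U modified MTT (formazan) assay and expressed relative to vehicle control set at 100%. Mean + SD, ≥3 independent experiments, three replicates each.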

PPARγ = target: T1, PPARγ (Homo sapiens, UniProt P37231); assay: PPARγ luciferase transactivation assay; type: cell-based
T1 sequence (P37231 238-503 limits assumed): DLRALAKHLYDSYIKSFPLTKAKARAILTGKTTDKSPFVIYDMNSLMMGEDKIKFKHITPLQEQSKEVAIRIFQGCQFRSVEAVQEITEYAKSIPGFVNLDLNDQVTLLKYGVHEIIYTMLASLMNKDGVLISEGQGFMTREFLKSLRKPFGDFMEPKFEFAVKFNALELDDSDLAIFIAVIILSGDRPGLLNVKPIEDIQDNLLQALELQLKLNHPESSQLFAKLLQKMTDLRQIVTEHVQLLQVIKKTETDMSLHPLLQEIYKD

K562‐resistant cells = assay: Induction of cell death by PI FACS analyses, without or with imatinib; type: cell-based; settings: for cell death rate, compound in combination with imatinib: 10 μM compound + 1 μM imatinib

Row | SMILES | cell death rate, compound in combination with imatinib (K562‐resistant cells; 72 h) [%] | EC50 (PPARγ) [µM] | other results
1 | CCCc1nc2ccccc2n1Cc1ccc(-c2ccccc2C(=O)OC)cc1 [2 b, Methyl 4′‐((2‐propyl‐1H‐benzo[d]imidazol‐1‐yl)methyl)‐[1,1′‐biphenyl]‐2‐carboxylate] | 80 | – | cytotoxicity per se (in words) (COS‐7 cells): did not exert cytotoxicity per se; PPARγ activation at 20 μM (PPARγ; compound at 20 μM, relative to pioglitazone 10 μM = 100 %): about 36%; cell death rate, compound alone (K562‐resistant cells; 10 μM compound, 72 h, without imatinib): 21%
2 | O=C(O)c1ccccc1-c1ccc(Cn2c3ccccc3c3ccccc32)cc1 [3 a, 4′‐((9H‐Carbazol‐9‐yl)methyl)‐[1,1′‐biphenyl]‐2‐carboxylic acid] | – | 10.4 ± 3.9 | –
3 | CCCc1nc2ccccc2n1Cc1ccc(-c2ccccc2C(=O)O)cc1 [3 b, 4′‐((2‐Propyl‐1H‐benzo[d]imidazol‐1‐yl)methyl)‐[1,1′‐biphenyl]‐2‐carboxylic acid] | 31 | 6.98 ± 1.06 | –
4 | CCc1c(C)n(Cc2ccc(-c3ccccc3C(=O)O)cc2)c2ccccc12 [3 c, 4′‐((3‐Ethyl‐2‐methyl‐1H‐indol‐1‐yl)methyl)‐[1,1′‐biphenyl]‐2‐carboxylic acid] | – | 6.86 ± 1.58 | –
5 | CCCc1nc2cc(Br)ccc2n1Cc1ccc(-c2ccccc2C(=O)OC)cc1 [5 b, Methyl 4′‐((5‐bromo‐2‐propyl‐1H‐benzo[d]imidazol‐1‐yl)methyl)‐[1,1′‐biphenyl]‐2‐carboxylate] | 31 | – | –
6 | O=C(O)c1ccccc1-c1ccc(Cn2c3ccccc3c3cc(Br)ccc32)cc1 [6 a, 4′‐((3‐Bromo‐9H‐carbazol‐9‐yl)methyl)‐[1,1′‐biphenyl]‐2‐carboxylic acid] | – | 5.68 ± 1.07 | –
7 | CCc1c(C)n(Cc2ccc(-c3ccccc3C(=O)O)cc2)c2ccc(Br)cc12 [6 c, 4′‐((5‐Bromo‐3‐ethyl‐2‐methyl‐1H‐indol‐1‐yl)methyl)‐[1,1′‐biphenyl]‐2‐carboxylic acid] | – | 9.52 ± 0.74 | –
8 | CCCc1nc2ccc(Br)cc2n1Cc1ccc(-c2ccccc2C(=O)OC)cc1 [6‐Br‐CO2CH3, methyl 4′‐((6‐bromo‐2‐propyl‐1H‐benzo[d]imidazol‐1‐yl)methyl)‐[1,1′‐biphenyl]‐2‐carboxylate] | 63 | – | –
9 | Cc1ccc(NC(=O)c2ccc(CN3CCN(C)CC3)cc2)cc1Nc1nccc(-c2cccnc2)n1 [imatinib, reference compound] | – | – | cell death, imatinib alone (K562‐resistant cells; 1 μM imatinib, K562-resistant (KD225) cells): 10–20%
10 | CCCc1nc2c(C)cc(-c3nc4ccccc4n3C)cc2n1Cc1ccc(-c2ccccc2C(=O)O)cc1 [telmisartan, reference compound] | – | 4.78 ± 0.79 | –
